Assay results collected from several papers.
Lines come from different studies, so protocols differ.
Target: Casein kinase I isoform gamma-3 (CSNK1G3, Homo sapiens, UniProt Q9Y6M4)

Compound | assay | setting | measurement | value
N#Cc1ccc2nc(Nc3ccc(N4CCOCC4)c(Cl)c3)[nH]c2c1 | thermal stability, DSF | 30 µM | ΔTm | 3.3 °C
CCCCC(=O)Nc1ccc(-c2ccc3ncn(CCC)c(=O)c3c2)cn1 | binding, competition with immobilised ligand | 0.5 µM | remaining binding | 85%
COc1ccc2[nH]c3c4[nH]c5ccc(OC)cc5c4c4c(c3c2c1)C(=O)NC4=O | binding | 1 µM | remaining binding | 100%
CO[C@@H]1[C@H](N(C)C(=O)c2ccccc2)C[C@H]2O[C@]1(C)n1c3ccccc3c3c4c(c5c6ccccc6n2c5c31)C(=O)NC4 | enzyme activity, inhibitor | 1 µM | inhibition | 0%
Cc1cc(O)c(-c2ccc([C@@H](C)CN(C)C)cc2)c2c1[nH]c(=O)c1sccc12 | enzyme activity, inhibitor | 0.1 µM | inhibition | -4.11%
Cc1ccc(NC(=O)c2ccnc(C(F)(F)F)c2)cc1-c1cc(OCCO)nc(N2CCOCC2)c1 | binding | 1 µM | remaining binding | 100%
C=CC(=O)N1CCC([C@@H]2CCNc3c(C(N)=O)c(-c4ccc(Oc5ccccc5)cc4)nn32)CC1 | enzyme activity, inhibitor | 1 µM | inhibition | 0%
C1=C/COCc2cc(ccc2OCCN2CCCC2)Nc2nccc(n2)-c2cccc(c2)COC/1 | cell-free assay | 0.1 µM | remaining signal | 100%
